Test system: MS2 coat protein
Test: apparent Kd, MS2 coat protein; higher = weaker binding; RNA-MaP array; FMN 200 µM where present
Summary of the method: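 Stalled E. coli RNA polymerase transcribed the designs on Illumina sequencing-chip clusters. SNAP-549-labelled MS2 coat protein was titrated from 0.7 or 1.5 nM, doubling to 3 µM, without and then with constant ligand, in 100 mM Tris-HCl pH 7.5, 80 mM KCl, 4 mM MgCl2, BSA, DTT, yeast tRNA and Tween-20. Per-cluster binding curves were fitted to green signal normalised to red-channel RNA signal and control-cluster median Fmax. The apparent Kd is the median of the filtered fits.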

[1] = designed as: OFF switch for flavin mononucleotide, no ligand
[2] = ligand present: flavin mononucleotide, designed as: OFF switch for flavin mononucleotide
[3] = designed as: ON switch for flavin mononucleotide, no ligand
[4] = ligand present: flavin mononucleotide, designed as: ON switch for flavin mononucleotide

| Sequence | apparent Kd [1] [nM] | apparent Kd [2] [nM] | apparent Kd [3] [nM] | apparent Kd [4] [nM] |
| --- | --- | --- | --- | --- |
| AGCAGACGAGGAUAUAGAUUUAAGUACAUGAGGAUCACCCAUGUACACAUGUAUUUAGAUUUAGAAGGCGUCUGCU | 666 | 664 | – | – |
| AGCAGUACAGGAUAUACAUGAGGAUCACCCAUGUGAAAAUUAAGUGGCGUACCACAAAGUAGAAGGGUACUGCA | 32 | 117 | – | – |
| AGCAUGUAAGGAUAUGCAACACGACGUUCAAUCGUCGUGCCGCAGAAGGUACAUGAGGAUCACCCAUGUGCUCC | 104 | 129 | – | – |
| AGCAUGUAAGGAUAUGCAAGUGGUACGGAUAGUACCAUAAAGCAGAAGGUACAUGAGGAUCACCCAUGUGCUCC | 36.3 | 66.7 | – | – |
| AGCAUUGCUUAGAAGGGAAAUUUAUAAUUUAAUUCAGGAUAUAGAUACAGUACAACAUGAGGACAUGAGGAUCACCCAUGUAUA | – | – | 25.8 | 19.3 |
| AGCCAGGAUGAGUACCUGAGCGGGAGAAGGUACGAGGGAUCGUCUGGACAUGAGGAUCACCCAUGUAAGGAUAUCCCGCCUAUU | 8.69 | 15 | – | – |
| AGCCUGAGUCGAGGAUAUUAUGGAUCCUUUAAUACAUGAGGAUCACCCAUGUAAUUAAUUAUACAUGAGAAGGUGACUCAGGCA | – | – | 265 | 25.1 |
| AGCGAACAGGCUAACAUGAGGAUCACCCAUGUGGACUCAUGGUAGGAUAUCGGGAAGGAGGAAACCGAGAAGGGCCGGUGAGCU | – | – | 254 | 62.8 |
| AGCGCGGUCCACUUGGACGCCUACGAGGAUAUCCUGUCACAUGAGGAUCACCCAUGUAGGCACAUGGAGAAGGCGUAGAAAUCA | – | – | 60.9 | 7.22 |
| AGCGGAUAACAGUAGGAUAUGGCCAACGCCACAUGAGGAUCACCCAUGUCGUACCGGCACCUGGACUAGAAGGACUGCCUCCCGC | – | – | 30.8 | 14.5 |
| AGCGUCGGCACAGGAUAUGAGAUGCCGGCAGACAUGAGGAUCACCCAUGUAAGCGAACCAGGCAGUCAGAAGGGUGAUCGACAA | – | – | 56.3 | 21.7 |
| AGCUACGUUUCGUAGCAGCUAGAAAAGGAUAUUCAAUUUUUCACAUGAGGAUCACCCAUGUAUGUGAAGAAGGCGCCUAGAAAG | – | – | 50.4 | 35.9 |
| AGCUACGUUUCGUAGCAGCUAGGUGAGGAUAUCCUUAUACAUGAGGAUCACCCAUGUUAGCCAUGGGAGAAGGCGCCUAGAAAG | – | – | 328 | 24.8 |
| AGCUACGUUUCGUAGCAGCUAGGUGAGGAUAUUAAAAUUUUCACAUGAGGAUCACCCAUGUAUGUGAAGAAGGCGCCUAGAAAG | – | – | 53.7 | 7.76 |
| AGCUACGUUUCGUAGCAGUGUCAUCGAGAAGGCCUUAUAACAUGAGGAUCACCCAUGUUUGCAUGGGAGGAUAUCGAUGAUACA | – | – | 20.1 | 5.63 |
| AGCUACGUUUCGUAGCAGUGUCAUCGAGAAGGCUCAUAUACAUGAGGAUCACCCAUGUUUUCAUGGGAGGAUAUCGAUGAUACA | – | – | 108 | 8.76 |
| AGCUAGGUAGGAUAUGCGUAAAUGUCGAAAGACGUAUUGGGACAUGAGGAUCACCCAUGUAGAAGGAUCUAGCA | 39.3 | 55.7 | – | – |
| AGCUAGUCAGGAUAUACGAAAAUGUCAGAAGCUGAGAAGGGACAUGAGGAUCACCCAUGUAGAAGGGACUAGCA | 57.5 | 299 | – | – |
| AGCUAGUCAGGAUAUACGAACAUGUCAAAAGACGAGAACGGACAUGAGGAUCACCCAUGUAGAAGGGACUAGCA | 55 | 325 | – | – |
| AGCUAGUCAGGAUAUACGAACAUGUCAAAAGACGUGAAGGGACAUGAGGAUCACCCAUGUAGAAGGGACUAGCC | 26.7 | 170 | – | – |
| AGCUAGUCAGGAUAUACGAGAACGAACGAAGCAGUGAAGGGACAUGAGGAUCACCCAUGUAGAAGGGACUAGCA | 36 | 82.6 | – | – |
| AGCUAGUGAGGAUAUACGAACAUGUCAAAAGACGUGAGGGAACAUGAGGAUCACCCAUGUAGAAGGCACUAGCA | 38.8 | 33 | – | – |
| AGCUGGAGAGGAUAUACGUAAGUGAAAAAAGUCUGAUAACUACAUGAGGAUCACCCAUGUAGAAGGCUCUGGCA | 19.3 | 33.2 | – | – |
